The source of these data is ChEMBL document CHEMBL1144645, “The discovery of highly selective erbB2 (Her2) inhibitors for the treatment of cancer” (Bioorg Med Chem Lett, 2007).

Each structure is given as a SMILES string.

Data set [1] concerns the target Epidermal growth factor receptor and ErbB2 (HER1 and HER2) (Homo sapiens) (UniProt P04626+P00533). As to the kind of experiment: Selectivity for erbB2 over EGFR. Format: protein assay. In short, it runs like this: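 Cell selectivity: IC50 ratio between two NIH3T3 lines run under identical conditions, one carrying human EGFR and one carrying the EGFR-extracellular/erbB2-intracellular chimera. Each line takes 2 h inhibitor, then 15 min human recombinant EGF. Phosphotyrosine measured with HRP-PY-54 and TMB at 450 nm.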

The target in data set [2] is T1, Receptor tyrosine-protein kinase erbB-2 (Homo sapiens, UniProt P04626). As to the kind of experiment: Inhibition of erbB2 in NH3T3 cells. The class given is cell-based. In short, it runs like this: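 NIH3T3 cells expressing a chimera of EGFR extracellular and erbB2 intracellular domains are plated, exposed to inhibitor for 2 h, then stimulated with human recombinant EGF for 15 min. Receptor phosphotyrosine read with HRP-PY-54 antibody and TMB, A450. IC50 is the mean of at least two experiments.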
T1 sequence (P04626 whole entry, the tested form may be a part): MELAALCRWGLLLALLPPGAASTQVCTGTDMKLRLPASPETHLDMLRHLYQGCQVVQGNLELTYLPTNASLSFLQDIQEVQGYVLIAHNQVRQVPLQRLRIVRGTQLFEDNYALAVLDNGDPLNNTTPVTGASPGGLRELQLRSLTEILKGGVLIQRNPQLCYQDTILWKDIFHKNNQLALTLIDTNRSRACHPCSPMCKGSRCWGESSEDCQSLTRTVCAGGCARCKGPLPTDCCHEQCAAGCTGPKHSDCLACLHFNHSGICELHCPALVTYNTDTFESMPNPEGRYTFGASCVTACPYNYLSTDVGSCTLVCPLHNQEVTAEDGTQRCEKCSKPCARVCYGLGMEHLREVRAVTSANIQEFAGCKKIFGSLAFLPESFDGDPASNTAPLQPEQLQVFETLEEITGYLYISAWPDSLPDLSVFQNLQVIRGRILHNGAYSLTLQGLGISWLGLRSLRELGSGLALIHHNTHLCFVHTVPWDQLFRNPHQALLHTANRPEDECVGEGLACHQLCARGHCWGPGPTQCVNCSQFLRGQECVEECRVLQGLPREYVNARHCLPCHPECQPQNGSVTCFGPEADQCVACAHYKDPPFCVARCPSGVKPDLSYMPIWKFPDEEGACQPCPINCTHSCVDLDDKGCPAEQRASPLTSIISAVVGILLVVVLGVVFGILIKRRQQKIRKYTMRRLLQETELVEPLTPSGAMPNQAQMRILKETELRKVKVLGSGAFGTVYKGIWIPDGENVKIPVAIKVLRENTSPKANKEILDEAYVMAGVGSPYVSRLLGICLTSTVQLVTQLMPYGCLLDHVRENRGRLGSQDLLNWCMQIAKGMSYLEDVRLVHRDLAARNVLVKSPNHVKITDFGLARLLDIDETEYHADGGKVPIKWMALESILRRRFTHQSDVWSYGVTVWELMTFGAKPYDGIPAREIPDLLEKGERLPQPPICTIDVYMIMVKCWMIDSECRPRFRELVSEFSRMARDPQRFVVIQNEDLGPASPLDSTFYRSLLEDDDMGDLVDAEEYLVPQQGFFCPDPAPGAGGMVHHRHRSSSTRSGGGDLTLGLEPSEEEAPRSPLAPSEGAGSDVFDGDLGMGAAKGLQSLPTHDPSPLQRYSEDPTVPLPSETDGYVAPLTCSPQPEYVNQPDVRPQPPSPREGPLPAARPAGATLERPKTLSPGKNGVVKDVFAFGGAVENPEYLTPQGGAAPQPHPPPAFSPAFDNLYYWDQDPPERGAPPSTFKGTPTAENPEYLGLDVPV

Data set [3] addresses T1, Receptor tyrosine-protein kinase erbB-2. As to the kind of experiment: Inhibition of erbB2 expressed in Sf9 cells. In short, it runs like this: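 GST-tagged erbB2 intracellular domain (residues 675–1255) made in baculovirus/Sf9 and purified; ~15 ng enzyme phosphorylates poly(Glu,Tyr) with 1 mM ATP plus inhibitor over 6 min. Phosphotyrosine detected by HRP-PY-54 antibody and TMB, A450. IC50 is the mean of at least two experiments.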

The nature of data set [4]: Clearance in rat at 2 mg/kg, iv. Particulars: in vivo. The arrangement: dose 2 mg/kg, route intravenous. Format: ADME, organism-based. In short, it runs like this:
(§1)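 Single 2 mg/kg IV dose (HCl salt) to define clearance, volume of distribution and half-life; oral arm given 5 mg/kg in 0.5% methylcellulose to derive bioavailability (F).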

Data set [5] in a line: Bioavailability in rat at 5 mg/kg, po. Format: ADME, organism-based. The note with it: in vivo. In short, it runs like this: as §1
Data set [6] in a line: Half life in rat at 2 mg/kg, iv after 1 hr. Particulars: in vivo. The class given is ADME, organism-based. The arrangement: dose 2 mg/kg, route intravenous. In short, it runs like this:
as §1

A short description of data set [7]: Volume of distribution in rat at 2 mg/kg, iv. The class given is ADME, organism-based. Also noted: dose 2 mg/kg, route intravenous. Particulars: in vivo, read-out: Vdss. In short, it runs like this:
as §1

For orientation: IC50 means the midpoint of a concentration-inhibition curve. As for `COc1cc2ncnc(Nc3ccc(Oc4ccc(C(=O)NCC(C)(C)C)cc4)c(C)c3)c2cc1OC`, in data set [1], the Selectivity ratio amounted to 1. For the same compound, the IC50 in data set [2] is 310 nM; in data set [3], 77 nM.

As to `CNC(=O)c1ccc(Oc2ccc(Nc3ncnc4ccc(C#CCNC(=O)COC)cc34)cc2C)cc1`, the IC50 in data set [3] was greater than 10000 nM.

The compound `COCC(=O)NCC#Cc1ccc2ncnc(Nc3ccc(OC4CCN(C)CC4)c(C)c3)c2c1` yielded an IC50 in data set [3] greater than 10000 nM.

In the case of `COc1ccc2ncnc(Nc3ccc(OC4CCN(C(=O)CC(C)(C)C)CC4)c(C)c3)c2c1`, in data set [3], the IC50 turned out to be 96 nM.

In turn, `COCC(=O)NCC#Cc1ccc2ncnc(Nc3ccc(Oc4ccc(C(=O)NC(C)(C)C)cc4)c(C)c3)c2c1` gave an IC50 in data set [3] greater than 10000 nM.

As to `COCC(=O)NCC#Cc1ccc2ncnc(Nc3ccc(Oc4ccc(C(=O)NCC(C)(C)C)cc4)c(C)c3)c2c1`, the Selectivity ratio in data set [1] was found to be 200. Besides, the IC50 in data set [2] came out at 23 nM; in data set [3], 140 nM.

`COCC(=O)NCC#Cc1ccc2ncnc(Nc3ccc(Oc4cccc(C(=O)N(C)C)c4)c(C)c3)c2c1` had an IC50 in data set [3] greater than 10000 nM.

In turn, `COCC(=O)NCC#Cc1ccc2ncnc(Nc3ccc(OC4CCNCC4)c(C)c3)c2c1` returned an IC50 in data set [3] greater than 10000 nM.

As usually defined, the clearance is the volume of plasma or blood freed of the substance per unit of time. Lower therefore signals a low capacity for elimination. The term bioavailability denotes dose-corrected exposure relative to a reference, in per cent. The low end stands for poor availability, the high end for good availability. The term half-life denotes how long it takes for the measured level to halve. High values mean slow decline, low ones rapid decline. In data set [4], `Cc1cc(Nc2ncnc3cnc(N4CCOCC4)cc23)ccc1OC1CCN(C(=O)C2CCCC2)CC1` came in with a clearance of 2.5 mL/min/kg. The compound also showed a bioavailability in data set [5] of 54%. This compound showed a half-life in data set [6] of 1 h. For the same compound, the Vd in data set [7] was 0.2 L/kg. Also, in data set [1], the Selectivity ratio was greater than 300. For the same compound, the IC50 in data set [2] came out at 33 nM; in data set [3], 18 nM.

`COc1ccc2ncnc(Nc3ccc(OC4CCN(C(=O)Nc5c(F)cccc5F)CC4)c(C)c3)c2c1`: in data set [1], the Selectivity ratio stood at 11. The half-inhibitory concentration (IC50) is 250 nM in data set [2] and 46 nM in data set [3].

As for `COCC(=O)NCC#Cc1ccc2ncnc(Nc3ccc(Oc4cccc(C(=O)Nc5ccccc5)c4)c(C)c3)c2c1`, the IC50 in data set [3] is 140 nM.

`COCC(=O)NCC#Cc1ccc2ncnc(Nc3ccc(Oc4ccc(C(=O)Nc5ccccc5)cc4)c(C)c3)c2c1` yielded an IC50 in data set [3] greater than 10000 nM.

As for `COCC(=O)NCC#Cc1ccc2ncnc(Nc3ccc(OC4CCN(C(=O)COC)CC4)c(C)c3)c2c1`, the IC50 in data set [3] is greater than 10000 nM.

On to `COCC(=O)NCC#Cc1ccc2ncnc(Nc3ccc(OC4CCN(C(=O)C5CCC5)CC4)c(C)c3)c2c1`, for which the Selectivity ratio in data set [1] was greater than 200. In addition, the IC50 came out at 51 nM in data set [2] and 150 nM in data set [3].

Turning to `COCC(=O)NCC#Cc1ccc2ncnc(Nc3ccc(Oc4cccc(C(=O)NC(C)(C)C)c4)c(C)c3)c2c1`, the Selectivity ratio in data set [1] was determined as 250. Also, the figures for the IC50 in data set [2] and in data set [3] were 30 nM and 18 nM, respectively.

With `Cc1cc(Nc2ncnc3cnc(N4CCOCC4)cc23)ccc1OC1CCN(C(=O)Nc2c(F)cccc2F)CC1`, the Selectivity ratio in data set [1] came to 210. The IC50 in data set [2] worked out at 16 nM; in data set [3], 7 nM.

On to `Cc1cc(Nc2ncnc3cnc(N(C)C)cc23)ccc1OC1CCN(C(=O)CC(C)(C)C)CC1`, for which the Selectivity ratio in data set [1] is greater than 230. Besides, the IC50 in data set [2] is less than 10 nM; in data set [3], 51 nM.

For `Cc1cc(Nc2ncnc3cnc(N(C)C)cc23)ccc1OC1CCN(C(=O)Nc2c(F)cccc2F)CC1`, in data set [1], the Selectivity ratio came to 68. In addition, the IC50 came out at 20 nM in data set [2] and 21 nM in data set [3].

Consider `COCC(=O)NCC#Cc1ccc2ncnc(Nc3ccc(Oc4cccc(C(=O)NCC(C)(C)C)c4)c(C)c3)c2c1`, for which, in data set [1], the Selectivity ratio stood at 91. The results for the IC50 in data set [2] and in data set [3] were 110 nM and 130 nM, respectively.

On to `COCCOc1cc2ncnc(Nc3ccc(OC4CCN(C(=O)CC(C)(C)C)CC4)c(C)c3)c2cc1OCCOC`, for which the Selectivity ratio in data set [1] came out at 11. The IC50 in data set [2] stood at 530 nM; in data set [3] it was 260 nM.

Consider `Cc1cc(Nc2ncnc3cnc(N4CCOCC4)cc23)ccc1OC1CCN(C(=O)CC(C)(C)C)CC1`, for which, in data set [1], the Selectivity ratio is greater than 1000. Also, the IC50 in data set [2] was less than 10 nM; in data set [3], 23 nM.

Consider `CNc1cc2c(Nc3ccc(Oc4ccc(C(=O)NCC(C)(C)C)cc4)c(C)c3)ncnc2cn1`, for which the Selectivity ratio in data set [1] was determined as 230. For the same compound, the values for the IC50 in data set [2] and in data set [3] were 13 nM and 30 nM, respectively.

For `COCCOc1cc2ncnc(Nc3ccc(OC4CCN(C(=O)C5CCCC5)CC4)c(C)c3)c2cc1OCCOC`, in data set [1], the Selectivity ratio was greater than 19. The figures for the IC50 in data set [2] and in data set [3] were 530 nM and 77 nM, respectively.

For the compound `Cc1cc(Nc2ncnc3ccc(OCCCN4CCOCC4)cc23)ccc1OC1CCN(C(=O)Nc2c(F)cccc2F)CC1`, the Selectivity ratio in data set [1] came to 32. Besides, the IC50 in data set [2] and in data set [3] was 55 nM in each case.

`COCCOc1ccc2ncnc(Nc3ccc(OC4CCN(C(=O)C5CCCC5)CC4)c(C)c3)c2c1`: in data set [1], the Selectivity ratio is greater than 350. The IC50 in data set [2] was 29 nM; in data set [3], 44 nM.

Take `COCC(=O)NCC#Cc1ccc2ncnc(Nc3ccc(OC4CCN(C(=O)C5CCCO5)CC4)c(C)c3)c2c1` (stereo unspecified): the IC50 turned out to be 2900 nM in data set [2] and 550 nM in data set [3].

Regarding `CNc1cc2c(Nc3ccc(OC4CCN(C(=O)Nc5c(F)cccc5F)CC4)c(C)c3)ncnc2cn1`, the Selectivity ratio in data set [1] worked out at 25. Besides, the IC50 was 180 nM in data set [2] and 25 nM in data set [3].

As for `Cc1cc(Nc2ncnc3cnc(NCCN4CCOCC4)cc23)ccc1Oc1ccc(C(=O)NCC(C)(C)C)cc1`, the Selectivity ratio in data set [1] turned out to be 230. Also, the IC50 was found to be 15 nM in data set [2] and 280 nM in data set [3].

Regarding `COCC(=O)NCC#Cc1ccc2ncnc(Nc3ccc(Oc4cccc(C(=O)NC5CCC5)c4)c(C)c3)c2c1`, the Selectivity ratio in data set [1] is greater than 64. In addition, the 50% inhibitory concentration (IC50) is 160 nM in data set [2] and 230 nM in data set [3].

Consider `COCC(=O)NCC#Cc1ccc2ncnc(Nc3ccc(OC4CCN(C(=O)c5cccc(Cl)c5)CC4)c(C)c3)c2c1`, for which the Selectivity ratio in data set [1] amounted to 92. Moreover, the IC50 in data set [2] is 75 nM; in data set [3] it was 210 nM.

For `Cc1cc(Nc2ncnc3cnc(N4CCCC4)cc23)ccc1Oc1ccc(C(=O)NCC(C)(C)C)cc1`, the Selectivity ratio in data set [1] was greater than 100. Further, the IC50 was less than 10 nM in data set [2] and 36 nM in data set [3].

`Cc1cc(Nc2ncnc3ccc(OCCCN4CCOCC4)cc23)ccc1OC1CCN(C(=O)CC(C)(C)C)CC1`: the Selectivity ratio in data set [1] was greater than 290. In addition, the IC50 in data set [2] is 34 nM; in data set [3], 75 nM.

In the case of `COCC(=O)NCC#Cc1ccc2ncnc(Nc3ccc(OC4CCN(C(=O)CC(C)(C)C)CC4)c(C)c3)c2c1`, the Selectivity ratio in data set [1] came to 400. Also, the IC50 was found to be 16 nM in data set [2] and 94 nM in data set [3].

As for `Cc1cc(Nc2ncnc3cnc(N4CCN(C)CC4)cc23)ccc1Oc1ccc(C(=O)NCC(C)(C)C)cc1`, in data set [1], the Selectivity ratio was greater than 660. Moreover, the values for the IC50 in data set [2] and in data set [3] were 15 nM and 130 nM, respectively.

For `COc1cc2ncnc(Nc3ccc(OC4CCN(C(=O)Nc5c(F)cccc5F)CC4)c(C)c3)c2cc1OC`, the Selectivity ratio in data set [1] was found to be 23. The half-inhibitory concentration (IC50) in data set [2] amounted to 67 nM; in data set [3] it was 19 nM.

`COCC(=O)NCC#Cc1ccc2ncnc(Nc3ccc(OC4CCN(C(C)=O)CC4)c(C)c3)c2c1` returned an IC50 in data set [3] greater than 10000 nM.

For `COc1cc2ncnc(Nc3ccc(OC4CCN(C(=O)CC(C)(C)C)CC4)c(C)c3)c2cc1OC`, in data set [1], the Selectivity ratio was greater than 130. Further, the figures for the IC50 in data set [2] and in data set [3] were 76 nM and 100 nM, respectively.

For the compound `COCC(=O)NCC#Cc1ccc2ncnc(Nc3ccc(OC4CCN(C(=O)Nc5c(F)cccc5F)CC4)c(C)c3)c2c1`, the Selectivity ratio in data set [1] was greater than 53. Also, the values for the IC50 in data set [2] and in data set [3] were 190 nM and 76 nM, respectively.

For `Cc1cc(Nc2ncnc3cnc(N(C)C)cc23)ccc1Oc1ccc(C(=O)NCC(C)(C)C)cc1`, the Selectivity ratio in data set [1] is greater than 770. The IC50 in data set [2] is less than 10 nM; in data set [3] it was 48 nM.

For the compound `COCC(=O)NCC#Cc1ccc2ncnc(Nc3ccc(Oc4ccc(C(=O)N(C)C)cc4)c(C)c3)c2c1`, the IC50 in data set [3] was greater than 10000 nM.

Regarding `COCCOc1ccc2ncnc(Nc3ccc(OC4CCN(C(=O)CC(C)(C)C)CC4)c(C)c3)c2c1`, the Selectivity ratio in data set [1] is greater than 500. Moreover, the IC50 turned out to be 19 nM in data set [2] and 120 nM in data set [3].

Take `COCCOc1ccc2ncnc(Nc3ccc(OC4CCN(C(=O)Nc5c(F)cccc5F)CC4)c(C)c3)c2c1`: the Selectivity ratio in data set [1] was greater than 300. Further, the values for the IC50 in data set [2] and in data set [3] were 33 nM and 27 nM, respectively.

For the compound `CNC(=O)c1cccc(Oc2ccc(Nc3ncnc4ccc(C#CCNC(=O)COC)cc34)cc2C)c1`, the IC50 in data set [3] is greater than 10000 nM.

For `COCCOc1cc2ncnc(Nc3ccc(OC4CCN(C(=O)Nc5c(F)cccc5F)CC4)c(C)c3)c2cc1OCCOC`, the Selectivity ratio in data set [1] turned out to be 6.5. Besides, the half-inhibitory concentration (IC50) in data set [2] turned out to be 840 nM; in data set [3], 230 nM.
